Data: ChEMBL document CHEMBL5678806, “NMS-P937, an orally available, specific small-molecule polo-like kinase 1 inhibitor with antitumor activity in solid and hematologic malignancies” (Mol Cancer Ther, 2012)

Columns and labels:
Insulin receptor = Insulin receptor (Homo sapiens, UniProt P06213); experiment: Inhibition of N-terminal His6-tagged recombinant human IR (1005 to 1310 residues) expressed in baculovirus infected Sf21 cells assessed as residual activity at 1 uM relative to control
[1] = Antiproliferative activity against human NPA cells assessed as inhibition of cell growth incubated for 72 hrs by cell-titer glo assay; assay type: functional, cell-based
How it was run: (§1)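 Cells from ATCC or ECACC, kept in supplier-recommended medium with 1% penicillin-streptomycin at 37°C, 5% CO₂. Seeded at 10,000–30,000/cm² (adherent) or 100,000/mL (nonadherent) in medium with 10% fetal calf serum. Dosed after 24 h in duplicate with serial dilutions. Viable cells read by CellTiter-Glo 72 h later. IC50 from sigmoidal fit. At least two independent experiments.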

[2] = target: Casein kinase I isoform gamma-3 (Homo sapiens) (UniProt Q9Y6M4); experiment: Inhibition of N-terminal 6His-tagged recombinant human CK1gamma3 (1 to 330 residues) expressed in baculovirus infected Sf21 cells assessed as residual activity at 0.1 uM relative to control
MV4-11 = experiment: Antiproliferative activity against human MV4-11 cells assessed as inhibition of cell growth incubated for 72 hrs by cell-titer glo assay; assay type: functional, cell-based; conditions: MV4-11, 72 h; how it was run: as §1
RS4-11 = experiment: Antiproliferative activity against human RS4-11 cells assessed as inhibition of cell growth incubated for 72 hrs by cell-titer glo assay; assay type: functional, cell-based; conditions: RS4-11, 72 h; how it was run: as §1
[3] = Antitumor activity against human Acute myeloid leukemic cell xenografted in nu/nu mouse assessed as increase in median survival time at 120 mg/kg, po administered for 2 days and measured after 5 days (reference value: 36 days); assay type: functional, Leukemia cell; conditions: time 2 day
[4] = target: Fibroblast growth factor receptor 1 (Homo sapiens, UniProt P11362); experiment: Inhibition of FGFR1 (unknown origin) in presence of [gamma-33P]ATP
Chain of Fibroblast growth factor receptor 1 (P11362 whole entry): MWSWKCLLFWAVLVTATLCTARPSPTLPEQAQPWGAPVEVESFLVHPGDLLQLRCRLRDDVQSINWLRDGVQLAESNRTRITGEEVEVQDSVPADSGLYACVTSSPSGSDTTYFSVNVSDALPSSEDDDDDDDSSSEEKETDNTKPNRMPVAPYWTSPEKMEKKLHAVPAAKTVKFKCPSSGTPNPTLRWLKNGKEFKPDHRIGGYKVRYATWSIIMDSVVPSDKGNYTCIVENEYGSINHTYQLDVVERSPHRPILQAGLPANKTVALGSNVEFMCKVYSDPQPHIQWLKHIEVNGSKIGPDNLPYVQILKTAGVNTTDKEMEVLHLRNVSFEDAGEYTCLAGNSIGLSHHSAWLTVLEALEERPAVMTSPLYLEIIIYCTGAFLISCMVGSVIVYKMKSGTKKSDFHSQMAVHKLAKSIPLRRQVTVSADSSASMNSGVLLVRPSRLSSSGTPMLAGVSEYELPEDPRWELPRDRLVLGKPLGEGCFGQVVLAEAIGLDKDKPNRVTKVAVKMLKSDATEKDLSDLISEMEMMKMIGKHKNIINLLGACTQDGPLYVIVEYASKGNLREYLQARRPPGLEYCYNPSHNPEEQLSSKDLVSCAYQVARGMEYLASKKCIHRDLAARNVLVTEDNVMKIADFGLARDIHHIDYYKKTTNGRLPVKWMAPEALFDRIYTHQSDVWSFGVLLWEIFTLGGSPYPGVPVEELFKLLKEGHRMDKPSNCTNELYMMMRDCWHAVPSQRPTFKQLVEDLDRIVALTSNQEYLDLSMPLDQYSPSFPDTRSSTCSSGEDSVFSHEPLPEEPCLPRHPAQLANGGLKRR

KMS-11 = experiment: Antiproliferative activity against human KMS-11 cells assessed as inhibition of cell growth incubated for 72 hrs by cell-titer glo assay; assay type: functional, cell-based; conditions: KMS-11, 72 h
How it was run: (§2)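 Cells seeded at 10,000–30,000/cm² (adherent) or 100,000/mL (nonadherent) in medium with 10% fetal calf serum; after 24 h, treated in duplicate with serial dilutions for 72 h. Viable cell number read by CellTiter-Glo luminescence; IC50 from sigmoidal fit; at least two independent experiments.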

NHDF = experiment: Induction of DNA damage in human NHDF cells assessed as H2AX phosphorylation at 0.5 to 1 uM incubated for 8 hrs by Western blotting analysis; assay type: toxicity, cell-based; conditions: dose 0.5-1 µM
[5] = AUC in Beagle dog at 5 mg/kg, iv by LC-MS analysis; assay type: ADME, organism-based, Canis lupus familiaris; conditions: in vivo
[6] = Clearance in Sprague-Dawley rat at 10 mg/kg, iv by LC-MS analysis; assay type: ADME, organism-based; conditions: in vivo
[7] = target: RAC-alpha serine/threonine-protein kinase (Homo sapiens, UniProt P31749); experiment: Inhibition of AKT1 (unknown origin) in presence of [gamma-33P]ATP
DLD-1 = experiment: Antiproliferative activity against human DLD-1 cells assessed as inhibition of cell growth incubated for 72 hrs by cell-titer glo assay; assay type: functional, cell-based; conditions: DLD-1, 72 h
How it was run: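 Cells seeded 10,000–30,000/cm² (adherent) or 100,000/mL (suspension) in medium with 10% fetal calf serum; after 24 h treated in duplicate with serial dilutions for 72 h. Viable cells read by CellTiter-Glo luminescence; IC50 from sigmoidal fit; at least two independent experiments.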

NCI-H2228 = experiment: Antiproliferative activity against human NCI-H2228 cells assessed as inhibition of cell growth incubated for 72 hrs by cell-titer glo assay; assay type: functional, cell-based; conditions: NCI-H2228, 72 h; how it was run: as §1
MOLT-4 = experiment: Antiproliferative activity against human MOLT-4 cells assessed as inhibition of cell growth incubated for 72 hrs by cell-titer glo assay; assay type: functional, cell-based; conditions: MOLT-4, 72 h; how it was run: as §1
Granta-519 = experiment: Antiproliferative activity against human Granta-519 cells assessed as inhibition of cell growth incubated for 72 hrs by cell-titer glo assay; assay type: functional, cell-based; conditions: Granta-519, 72 h; how it was run: as §2
NCI-H1437 = experiment: Antiproliferative activity against human NCI-H1437 cells assessed as inhibition of cell growth incubated for 72 hrs by cell-titer glo assay; assay type: functional, cell-based; conditions: NCI-H1437, 72 h; how it was run: as §1
HCC70 = experiment: Antiproliferative activity against human HCC70 cells assessed as inhibition of cell growth incubated for 72 hrs by cell-titer glo assay; assay type: functional, cell-based; conditions: HCC70, 72 h; how it was run: as §2
HT-29 = experiment: Antitumor activity against human HT-29 cells xenografted in nu/nu mouse assessed as tumor growth inhibition at 45 mg/kg, po administered for 3 days and measured after 1 day relative to control; assay type: functional; conditions: HT-29, 72 h, time 3 day, read-out: TGI
[8] = Cmax in nu/nu mouse at 10 mg/kg, iv by LC-MS analysis; assay type: ADME, organism-based; conditions: in vivo
[9] = AUC in nu/nu mouse at 10 mg/kg, po by LC-MS analysis; assay type: ADME, organism-based; conditions: in vivo
U-118-MG = experiment: Antiproliferative activity against human U-118-MG cells assessed as inhibition of cell growth incubated for 72 hrs by cell-titer glo assay; assay type: functional, cell-based
Casein kinase 2 = Casein kinase 2 (Homo sapiens, UniProt P67870+P68400+P19784+Q8NEV1); experiment: Inhibition of alpha-subunit N-terminal 6His- and beta-subunit N-terminal GST-tagged recombinant human CK2 expressed in baculovirus infected Sf21 cells assessed as residual activity at 1 uM relative to control
LCLC-97TM1 = experiment: Antiproliferative activity against human LCLC-97TM1 cells assessed as inhibition of cell growth incubated for 72 hrs by cell-titer glo assay; assay type: functional, cell-based; conditions: LCLC-97TM1, 72 h; how it was run: as §2
Activated CDC42 kinase 1 = Activated CDC42 kinase 1 (Homo sapiens, UniProt Q07912); experiment: Inhibition of ACK1 (unknown origin) in presence of [gamma-33P]ATP
Chain of Activated CDC42 kinase 1 (Q07912 whole entry): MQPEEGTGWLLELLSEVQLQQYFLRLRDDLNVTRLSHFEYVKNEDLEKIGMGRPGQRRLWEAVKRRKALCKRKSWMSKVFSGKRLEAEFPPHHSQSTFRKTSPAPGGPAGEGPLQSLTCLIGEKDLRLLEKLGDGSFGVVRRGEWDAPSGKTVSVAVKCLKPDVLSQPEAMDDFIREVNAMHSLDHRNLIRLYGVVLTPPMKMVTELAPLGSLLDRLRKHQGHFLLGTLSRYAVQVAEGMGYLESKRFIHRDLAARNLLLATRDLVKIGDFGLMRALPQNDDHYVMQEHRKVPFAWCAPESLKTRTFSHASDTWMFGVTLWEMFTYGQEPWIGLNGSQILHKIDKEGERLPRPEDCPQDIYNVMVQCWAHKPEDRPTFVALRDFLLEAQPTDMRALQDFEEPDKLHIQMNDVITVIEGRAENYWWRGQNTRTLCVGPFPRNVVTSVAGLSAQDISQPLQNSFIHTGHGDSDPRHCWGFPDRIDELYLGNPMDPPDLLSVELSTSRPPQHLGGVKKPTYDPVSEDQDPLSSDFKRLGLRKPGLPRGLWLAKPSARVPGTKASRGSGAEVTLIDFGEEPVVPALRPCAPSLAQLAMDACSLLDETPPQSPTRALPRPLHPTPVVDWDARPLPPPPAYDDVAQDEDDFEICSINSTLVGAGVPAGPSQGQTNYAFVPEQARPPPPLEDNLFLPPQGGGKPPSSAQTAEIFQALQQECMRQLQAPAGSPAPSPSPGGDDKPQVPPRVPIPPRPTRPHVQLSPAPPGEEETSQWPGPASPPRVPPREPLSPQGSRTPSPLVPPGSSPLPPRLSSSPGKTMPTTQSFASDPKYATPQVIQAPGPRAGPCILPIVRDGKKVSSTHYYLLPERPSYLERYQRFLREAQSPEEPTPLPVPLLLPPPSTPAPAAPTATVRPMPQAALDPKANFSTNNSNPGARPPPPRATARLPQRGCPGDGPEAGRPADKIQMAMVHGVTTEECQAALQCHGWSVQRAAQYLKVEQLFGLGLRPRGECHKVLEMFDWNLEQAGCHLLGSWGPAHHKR

SK-MEL-28 = experiment: Antiproliferative activity against human SK-MEL-28 cells assessed as inhibition of cell growth incubated for 72 hrs by cell-titer glo assay; assay type: functional, cell-based; conditions: SK-MEL-28, 72 h
[10] = Tmax in Sprague-Dawley rat at 10 mg/kg, po by LC-MS analysis; assay type: ADME, organism-based; conditions: in vivo
[11] = target: Tyrosine-protein kinase Lyn (Mus musculus) (UniProt P25911); experiment: Inhibition of N-terminal his6-tagged recombinant full-length mouse Lyn expressed in baculovirus infected Sf21 cells assessed as residual activity at 0.1 uM relative to control
Chain of Tyrosine-protein kinase Lyn (Mus musculus) (P25911 whole entry): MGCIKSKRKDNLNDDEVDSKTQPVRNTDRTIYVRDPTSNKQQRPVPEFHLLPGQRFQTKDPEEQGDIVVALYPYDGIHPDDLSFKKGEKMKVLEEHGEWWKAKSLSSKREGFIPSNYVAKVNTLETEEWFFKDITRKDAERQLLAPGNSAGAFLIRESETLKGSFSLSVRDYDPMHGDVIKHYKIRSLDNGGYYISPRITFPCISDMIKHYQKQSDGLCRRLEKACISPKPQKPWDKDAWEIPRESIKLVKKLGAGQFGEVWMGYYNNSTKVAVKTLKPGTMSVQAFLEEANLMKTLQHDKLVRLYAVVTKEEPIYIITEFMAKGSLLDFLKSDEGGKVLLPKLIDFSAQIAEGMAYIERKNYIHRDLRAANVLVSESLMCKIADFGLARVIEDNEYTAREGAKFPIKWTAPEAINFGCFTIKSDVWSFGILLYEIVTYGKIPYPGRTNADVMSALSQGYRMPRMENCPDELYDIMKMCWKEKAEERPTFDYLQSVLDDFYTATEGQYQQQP

[12] = target: Tyrosine-protein kinase Fgr (Homo sapiens) (UniProt P09769); experiment: Inhibition of N-terminal His6-tagged recombinant human Fgr (2 to end residues) expressed in baculovirus infected Sf21 cells assessed as residual activity at 0.1 uM relative to control
[13] = target: Serine/threonine-protein kinase pim-2 (Homo sapiens, UniProt Q9P1W9); experiment: Inhibition of PIM2 (unknown origin) in presence of [gamma-33P]ATP
Chain of Serine/threonine-protein kinase pim-2 (Q9P1W9 whole entry): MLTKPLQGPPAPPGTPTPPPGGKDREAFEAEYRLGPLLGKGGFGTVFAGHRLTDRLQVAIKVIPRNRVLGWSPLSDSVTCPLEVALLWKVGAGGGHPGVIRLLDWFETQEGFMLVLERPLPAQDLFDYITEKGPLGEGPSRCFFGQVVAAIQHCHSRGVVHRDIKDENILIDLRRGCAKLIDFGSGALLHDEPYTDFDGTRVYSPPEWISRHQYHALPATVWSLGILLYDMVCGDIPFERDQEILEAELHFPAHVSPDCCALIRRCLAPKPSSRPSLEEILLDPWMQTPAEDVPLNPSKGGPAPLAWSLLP

SK-N-MC = experiment: Antiproliferative activity against human SK-N-MC cells assessed as inhibition of cell growth incubated for 72 hrs by cell-titer glo assay; assay type: functional, cell-based
[14] = target: Ephrin type-B receptor 1 (Homo sapiens) (UniProt P54762); experiment: Inhibition of N-terminal 6His-tagged recombinant human EphB1 (564 to end residues) expressed in baculovirus infected Sf21 cells assessed as residual activity at 0.1 uM relative to control
Chain of Ephrin type-B receptor 1 (Homo sapiens) (P54762 whole entry): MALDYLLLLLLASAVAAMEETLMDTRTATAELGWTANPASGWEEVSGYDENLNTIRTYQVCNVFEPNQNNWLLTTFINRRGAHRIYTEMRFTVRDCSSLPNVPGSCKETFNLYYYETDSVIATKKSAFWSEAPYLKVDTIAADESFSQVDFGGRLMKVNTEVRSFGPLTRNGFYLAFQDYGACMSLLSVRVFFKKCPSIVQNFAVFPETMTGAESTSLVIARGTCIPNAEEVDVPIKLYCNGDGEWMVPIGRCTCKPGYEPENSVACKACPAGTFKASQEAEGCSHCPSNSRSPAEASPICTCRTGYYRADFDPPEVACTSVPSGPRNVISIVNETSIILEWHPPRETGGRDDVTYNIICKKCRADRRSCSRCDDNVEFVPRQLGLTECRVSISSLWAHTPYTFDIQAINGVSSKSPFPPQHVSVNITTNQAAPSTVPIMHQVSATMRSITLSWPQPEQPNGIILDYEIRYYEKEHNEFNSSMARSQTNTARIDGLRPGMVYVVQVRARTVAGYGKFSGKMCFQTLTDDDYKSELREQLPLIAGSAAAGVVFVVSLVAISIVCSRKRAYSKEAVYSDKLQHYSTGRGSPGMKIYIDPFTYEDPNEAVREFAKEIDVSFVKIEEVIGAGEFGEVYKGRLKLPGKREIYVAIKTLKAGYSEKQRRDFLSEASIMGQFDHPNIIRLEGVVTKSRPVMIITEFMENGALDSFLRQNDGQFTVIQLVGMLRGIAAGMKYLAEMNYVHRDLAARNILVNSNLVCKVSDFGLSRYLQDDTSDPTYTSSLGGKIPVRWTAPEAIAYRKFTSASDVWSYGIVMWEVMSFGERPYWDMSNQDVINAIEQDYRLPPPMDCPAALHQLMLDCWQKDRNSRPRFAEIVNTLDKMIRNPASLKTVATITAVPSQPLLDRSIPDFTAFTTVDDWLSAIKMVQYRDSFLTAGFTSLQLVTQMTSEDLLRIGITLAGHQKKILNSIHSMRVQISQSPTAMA

Chain of Insulin receptor (P06213 28-758 limits assumed): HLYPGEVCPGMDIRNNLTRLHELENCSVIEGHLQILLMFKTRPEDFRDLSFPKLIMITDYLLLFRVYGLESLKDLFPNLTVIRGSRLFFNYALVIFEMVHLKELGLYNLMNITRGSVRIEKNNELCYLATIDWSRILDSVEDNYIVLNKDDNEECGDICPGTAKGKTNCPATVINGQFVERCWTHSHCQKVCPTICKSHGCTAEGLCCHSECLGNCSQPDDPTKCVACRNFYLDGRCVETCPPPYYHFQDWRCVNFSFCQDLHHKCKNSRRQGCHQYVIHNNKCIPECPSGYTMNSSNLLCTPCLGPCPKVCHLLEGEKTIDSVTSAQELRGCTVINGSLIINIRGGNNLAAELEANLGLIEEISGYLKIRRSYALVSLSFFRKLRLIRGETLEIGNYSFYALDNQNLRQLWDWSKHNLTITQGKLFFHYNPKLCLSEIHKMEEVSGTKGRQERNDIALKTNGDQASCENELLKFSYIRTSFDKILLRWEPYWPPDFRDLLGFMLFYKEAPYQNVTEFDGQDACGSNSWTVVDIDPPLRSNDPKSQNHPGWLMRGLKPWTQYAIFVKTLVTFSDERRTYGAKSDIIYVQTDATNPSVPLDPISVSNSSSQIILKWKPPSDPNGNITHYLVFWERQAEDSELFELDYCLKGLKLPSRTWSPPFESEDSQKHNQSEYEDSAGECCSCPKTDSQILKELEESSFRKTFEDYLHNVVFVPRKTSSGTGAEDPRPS
Chain of Insulin receptor (P06213 763-1382 limits assumed): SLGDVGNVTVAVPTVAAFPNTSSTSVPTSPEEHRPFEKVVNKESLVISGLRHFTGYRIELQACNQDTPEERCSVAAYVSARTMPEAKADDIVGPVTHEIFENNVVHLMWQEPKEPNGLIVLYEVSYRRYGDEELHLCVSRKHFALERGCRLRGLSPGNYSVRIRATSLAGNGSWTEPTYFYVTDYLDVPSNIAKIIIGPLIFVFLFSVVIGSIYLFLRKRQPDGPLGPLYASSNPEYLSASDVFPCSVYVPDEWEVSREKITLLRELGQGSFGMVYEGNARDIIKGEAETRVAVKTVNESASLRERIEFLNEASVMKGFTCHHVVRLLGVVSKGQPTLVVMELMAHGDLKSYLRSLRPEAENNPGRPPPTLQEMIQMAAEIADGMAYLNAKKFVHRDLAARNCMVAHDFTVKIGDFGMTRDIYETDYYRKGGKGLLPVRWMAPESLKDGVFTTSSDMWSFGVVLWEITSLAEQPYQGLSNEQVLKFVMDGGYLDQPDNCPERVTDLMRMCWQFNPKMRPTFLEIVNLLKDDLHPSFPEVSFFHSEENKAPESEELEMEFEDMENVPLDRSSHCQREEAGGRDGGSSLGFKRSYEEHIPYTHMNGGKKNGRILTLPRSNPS

**Q.** For `CN1CCN(c2ccc(OC(F)(F)F)c(Nc3ncc4c(n3)-c3c(c(C(N)=O)nn3CCO)CC4)c2)CC1` [ONVANSERTIB], which Activity (Insulin receptor) is on record?
**A.** The Activity was 90%.

**Q.** And the IC50 [1]?
**A.** Its IC50 is 72 nM.

**Q.** What about the Activity [2] of the same compound?
**A.** The Activity was 96%.

**Q.** What about the IC50 (MV4-11) of the same compound?
**A.** Its IC50 is 58 nM.

**Q.** What about the IC50 (RS4-11) of the same compound?
**A.** The IC50 was 43 nM.

**Q.** What about the Time [3] of the same compound?
**A.** Its Time is 50 days.

**Q.** What about the IC50 [4] of the same compound?
**A.** The IC50 was greater than 10 µM.

**Q.** And the IC50 (KMS-11)?
**A.** Its IC50 is 46 nM.

**Q.** What about the Activity (NHDF) of the same compound?
**A.** The Activity was “Toxic”.

**Q.** And the AUC [5]?
**A.** The AUC was 4.2 µM·h.

**Q.** And the clearance [6]?
**A.** The clearance was 20.6 mL/min/kg.

**Q.** What about the IC50 [7] of the same compound?
**A.** The IC50 was greater than 10 µM.

**Q.** And the IC50 (DLD-1)?
**A.** The IC50 was 329 nM.

**Q.** What about the IC50 (NCI-H2228) of the same compound?
**A.** The IC50 was 335 nM.

**Q.** What about the IC50 (MOLT-4) of the same compound?
**A.** Its IC50 is 45 nM.

**Q.** And the IC50 (Granta-519)?
**A.** The IC50 was 29 nM.

**Q.** And the IC50 (NCI-H1437)?
**A.** Its IC50 is 39 nM.

**Q.** And the IC50 (HCC70)?
**A.** The IC50 was 279 nM.

**Q.** And the inhibition in vivo at 45 mg/kg (HT-29)?
**A.** Its inhibition in vivo at 45 mg/kg is 72%.

**Q.** What about the Cmax [8] of the same compound?
**A.** The Cmax was 8.3 µM.

**Q.** What about the AUC [9] of the same compound?
**A.** Its AUC is 2 µM·h.

**Q.** What about the IC50 (U-118-MG) of the same compound?
**A.** Its IC50 is 220 nM.

**Q.** What about the Activity (Casein kinase 2) of the same compound?
**A.** The Activity was 42%.

**Q.** What about the IC50 (LCLC-97TM1) of the same compound?
**A.** The IC50 was 32 nM.

**Q.** And the IC50 (Activated CDC42 kinase 1)?
**A.** The IC50 was greater than 10 µM.

**Q.** And the IC50 (SK-MEL-28)?
**A.** The IC50 was 78 nM.

**Q.** And the Tmax [10]?
**A.** Its Tmax is 3 h.

**Q.** And the Activity [11]?
**A.** The Activity was 137%.

**Q.** And the Activity [12]?
**A.** Its Activity is 93%.

**Q.** And the IC50 [13]?
**A.** The IC50 was greater than 10 µM.

**Q.** And the IC50 (SK-N-MC)?
**A.** Its IC50 is 73 nM.

**Q.** What about the Activity [14] of the same compound?
**A.** The Activity was 69%.
